According to ChEMBL document CHEMBL5058577, “EUbOPEN Chemogenomics Library 2 (Multiplex)” (2022):

Tested on: HEK-293T
Experiment: Multiplex assay against HEK293T
Format: toxicity, cell-based
Conditions: human
Method in brief: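 Per cents of healthy-nucleus cells form the tubulin, mitochondrial-mass and membrane-permeability phenotype values. Live cells were stained at seeding with Hoechst33342, BioTracker Green Microtubule Cytoskeleton Dye, MitoTracker Red and Annexin V Alexa Fluor 680. After compound addition they were imaged on a CQ1 microscope at 37°C and 5% CO2, and CellPathfinder machine-learning gating split them into Hoechst high-intensity objects or normal cells, normal cells into healthy, pyknosed or fragmented nuclei, and pyknosed cells into mitotic or apoptotic.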

[1] = 12 h, 1 µM, compound concentration 1 uM, replicate 1
[2] = 12 h, 1 µM, compound concentration 1 uM, replicate 2
[3] = 12 h, 10 µM, compound concentration 10 uM, replicate 1
[4] = 12 h, 10 µM, compound concentration 10 uM, replicate 2
[5] = 24 h, 1 µM, compound concentration 1 uM, replicate 1
[6] = 24 h, 1 µM, compound concentration 1 uM, replicate 2
[7] = 24 h, 10 µM, compound concentration 10 uM, replicate 1
[8] = 24 h, 10 µM, compound concentration 10 uM, replicate 2
[9] = 48 h, 1 µM, compound concentration 1 uM, replicate 1
[10] = 48 h, 1 µM, compound concentration 1 uM, replicate 2
[11] = 48 h, 10 µM, compound concentration 10 uM, replicate 1
[12] = 48 h, 10 µM, compound concentration 10 uM, replicate 2

With `COc1cccc2c1c(NS(=O)(=O)c1ccc(Cl)s1)nn2Cc1cccc(CNC(=O)C(C)(C)O)c1` the “Population Apoptotic (%)” value [1] was 31%, the “Population Fragmented Nuclei (%)” value [1] was 6% and the “Population Healthy Nuclei (%)” value [1] was 82%. The “Population Hoechst High Intensity Objects (%)” value [1] was 6%, the “Population Membrane Permeable-Phenotype (%)” value [1] was 0% and the “Population Mitochondria Different-Phenotype (%)” value [1] was 39%. The “Population Mitotic Cells (%)” value [1] was 68%, the “Population Normal (%)” value [1] was 93% and the “Population Pyknosed Nuclei (%)” value [1] was 10%. The “Population Tubulin-Different-Phenotype (%)” value [1] was 26%, the “Total Cell Count” value [1] was 469 and the “Population Apoptotic (%)” value [2] was 34%. For the same compound, the “Population Fragmented Nuclei (%)” value [2] was 7%, the “Population Healthy Nuclei (%)” value [2] was 77% and the “Population Hoechst High Intensity Objects (%)” value [2] was 10%. For the same compound, the “Population Mitochondria Different-Phenotype (%)” value [2] was 52%, the “Population Mitotic Cells (%)” value [2] was 65% and the “Population Normal (%)” value [2] was 89%. The “Population Pyknosed Nuclei (%)” value [2] was 15%, the “Population Tubulin-Different-Phenotype (%)” value [2] was 23% and the “Total Cell Count” value [2] was 315. The “Population Apoptotic (%)” value [3] was 42%, the “Population Fragmented Nuclei (%)” value [3] was 6% and the “Population Healthy Nuclei (%)” value [3] was 80%. The “Population Hoechst High Intensity Objects (%)” value [3] was 7%, the “Population Membrane Permeable-Phenotype (%)” value [3] was 0% and the “Population Mitochondria Different-Phenotype (%)” value [3] was 51%. The “Population Mitotic Cells (%)” value [3] was 57%, the “Population Normal (%)” value [3] was 92% and the “Population Pyknosed Nuclei (%)” value [3] was 12%. The “Population Tubulin-Different-Phenotype (%)” value [3] was 38%, the “Total Cell Count” value [3] was 356 and the “Population Apoptotic (%)” value [4] was 35%. For the same compound, the “Population Fragmented Nuclei (%)” value [4] was 5%, the “Population Healthy Nuclei (%)” value [4] was 78% and the “Population Hoechst High Intensity Objects (%)” value [4] was 11%. For the same compound, the “Population Mitochondria Different-Phenotype (%)” value [4] was 69%, the “Population Mitotic Cells (%)” value [4] was 65% and the “Population Normal (%)” value [4] was 88%. The “Population Pyknosed Nuclei (%)” value [4] was 16%, the “Population Tubulin-Different-Phenotype (%)” value [4] was 33% and the “Total Cell Count” value [4] was 280. For the same compound, the “Population Apoptotic (%)” value [5] was 26%, the “Population Fragmented Nuclei (%)” value [5] was 7% and the “Population Healthy Nuclei (%)” value [5] was 81%. The “Population Hoechst High Intensity Objects (%)” value [5] was 2%, the “Population Membrane Permeable-Phenotype (%)” value [5] was 0% and the “Population Mitochondria Different-Phenotype (%)” value [5] was 22%. For the same compound, the “Population Mitotic Cells (%)” value [5] was 73%, the “Population Normal (%)” value [5] was 97% and the “Population Pyknosed Nuclei (%)” value [5] was 11%. The “Population Tubulin-Different-Phenotype (%)” value [5] was 17%, the “Total Cell Count” value [5] was 617 and the “Population Apoptotic (%)” value [6] was 44%. The “Population Fragmented Nuclei (%)” value [6] was 6%, the “Population Healthy Nuclei (%)” value [6] was 84% and the “Population Hoechst High Intensity Objects (%)” value [6] was 7%. The “Population Mitochondria Different-Phenotype (%)” value [6] was 37%, the “Population Mitotic Cells (%)” value [6] was 55% and the “Population Normal (%)” value [6] was 92%. For the same compound, the “Population Pyknosed Nuclei (%)” value [6] was 8%, the “Population Tubulin-Different-Phenotype (%)” value [6] was 15% and the “Total Cell Count” value [6] was 357. For the same compound, the “Population Apoptotic (%)” value [7] was 40%, the “Population Fragmented Nuclei (%)” value [7] was 10% and the “Population Healthy Nuclei (%)” value [7] was 73%. For the same compound, the “Population Hoechst High Intensity Objects (%)” value [7] was 5%, the “Population Membrane Permeable-Phenotype (%)” value [7] was 0% and the “Population Mitochondria Different-Phenotype (%)” value [7] was 34%. The “Population Mitotic Cells (%)” value [7] was 60%, the “Population Normal (%)” value [7] was 94% and the “Population Pyknosed Nuclei (%)” value [7] was 16%. The “Population Tubulin-Different-Phenotype (%)” value [7] was 23%, the “Total Cell Count” value [7] was 462 and the “Population Fragmented Nuclei (%)” value [8] was 9%. For the same compound, the “Population Healthy Nuclei (%)” value [8] was 77%, the “Population Mitochondria Different-Phenotype (%)” value [8] was 46% and the “Population Pyknosed Nuclei (%)” value [8] was 12%. The “Population Tubulin-Different-Phenotype (%)” value [8] was 22%, the “Total Cell Count” value [8] was 384 and the “Population Apoptotic (%)” value [9] was 16%. For the same compound, the “Population Fragmented Nuclei (%)” value [9] was 10%, the “Population Healthy Nuclei (%)” value [9] was 83% and the “Population Hoechst High Intensity Objects (%)” value [9] was 2%. For the same compound, the “Population Membrane Permeable-Phenotype (%)” value [9] was 0%, the “Population Mitochondria Different-Phenotype (%)” value [9] was 18% and the “Population Mitotic Cells (%)” value [9] was 83%. The “Population Normal (%)” value [9] was 97%, the “Population Pyknosed Nuclei (%)” value [9] was 6% and the “Population Tubulin-Different-Phenotype (%)” value [9] was 11%. For the same compound, the “Total Cell Count” value [9] was 1062, the “Population Apoptotic (%)” value [10] was 28% and the “Population Fragmented Nuclei (%)” value [10] was 11%. For the same compound, the “Population Membrane Permeable-Phenotype (%)” value [10] was 2%, the “Population Mitochondria Different-Phenotype (%)” value [10] was 21% and the “Population Mitotic Cells (%)” value [10] was 71%. The “Population Pyknosed Nuclei (%)” value [10] was 4%, the “Population Tubulin-Different-Phenotype (%)” value [10] was 10% and the “Total Cell Count” value [10] was 591. For the same compound, the “Population Apoptotic (%)” value [11] was 26%, the “Population Fragmented Nuclei (%)” value [11] was 16% and the “Population Healthy Nuclei (%)” value [11] was 72%. The “Population Hoechst High Intensity Objects (%)” value [11] was 4%, the “Population Membrane Permeable-Phenotype (%)” value [11] was 0% and the “Population Mitochondria Different-Phenotype (%)” value [11] was 25%. For the same compound, the “Population Mitotic Cells (%)” value [11] was 73%, the “Population Normal (%)” value [11] was 95% and the “Population Pyknosed Nuclei (%)” value [11] was 10%. For the same compound, the “Population Tubulin-Different-Phenotype (%)” value [11] was 16%, the “Total Cell Count” value [11] was 646 and the “Population Apoptotic (%)” value [12] was 35%. For the same compound, the “Population Fragmented Nuclei (%)” value [12] was 8%, the “Population Healthy Nuclei (%)” value [12] was 83% and the “Population Mitochondria Different-Phenotype (%)” value [12] was 27%. The “Population Mitotic Cells (%)” value [12] was 65%, the “Population Pyknosed Nuclei (%)” value [12] was 7% and the “Population Tubulin-Different-Phenotype (%)” value [12] was 12%. The “Total Cell Count” value [12] was 550.
